Measurements gathered from unrelated publications.
Compare with care: the assays were run in different laboratories.
FABP4: Fatty acid-binding protein, adipocyte (FABP4, Homo sapiens, UniProt P15090)
CDK9 with cyclin T1: Cyclin-dependent kinase 9, with cyclin T1 (CDK9, Homo sapiens, UniProt P50750)
TNKS: Poly [ADP-ribose] polymerase tankyrase-1 (TNKS, Homo sapiens, UniProt O95271)
AKT1: RAC-alpha serine/threonine-protein kinase (AKT1, Homo sapiens, UniProt P31749)
CYP2C9: Cytochrome P450 2C9 (CYP2C9, Homo sapiens, UniProt P11712)

Compound | target | test | system | setting | IC50 [nM]
CCCCCCCCCC(=O)O | FABP4 | ligand displacement, fluorescence |  | pH 7.5 | 3390
CN(C)C(=O)c1cc2cnc(Nc3ccc(-c4cccc5c(=O)cc(N6CCOCC6)oc45)cn3)nc2n1C1CCCC1 | CDK9 with cyclin T1 | enzyme activity, inhibitor, radiometric |  |  | 4150
COc1cc(-c2ccccc2)ncc1C(=O)Nc1ccc2c(=O)[nH]c(-c3ccc(C(C)(C)O)cc3)nc2c1 | TNKS | enzyme activity, inhibitor |  |  | 86.9
CNS(=O)(=O)c1ccc(Nc2ncc(C(F)(F)F)c(N3CCCC(C)(O)C3)n2)c(C)c1 (stereo not drawn) | CDK9 with cyclin T1 | enzyme activity, inhibitor, radiometric |  |  | > 10000
OC1(c2ccc(-c3ccnc4[nH]cc(F)c34)cc2)CCCNC1 (stereo not drawn) | AKT1 | target engagement in cells, BRET |  |  | 22400
CN(C)C(=O)c1cc2cnc(Nc3cncc(-c4cccc5c(=O)cc(N6CCOCC6)oc45)c3)nc2n1C1CCCC1 | CDK9 with cyclin T1 | enzyme activity, inhibitor, radiometric |  |  | 8
O=C(O[C@@H]1[C@@H](O)[C@H](Oc2cc(O)c3c(c2)O[C@H](c2ccccc2)CC3=O)O[C@@H]2COC(=O)c3cc(O)c(O)c(O)c3-c3c(cc(O)c(O)c3O)C(=O)O[C@@H]12)c1cc(O)c(O)c(O)c1 | Protein disulfide-isomerase A3 (PDIA3, Homo sapiens, UniProt P30101) | enzyme activity, inhibitor, fluorescence |  |  | 3300
C[C@]12CC[C@@H]3c4ccc(O)cc4C[C@@H](CCCCCCCCC[S+]([O-])CCCC(F)(F)C(F)(F)F)[C@H]3[C@@H]1CC[C@@H]2O (stereo partly drawn) | Dipeptidyl peptidase 4 (DPP4, Homo sapiens, UniProt P27487) | enzyme activity, inhibitor, absorbance |  |  | 66300
OC1(c2ccc(-c3ccnc4[nH]cc(F)c34)cc2)CCCNCC1 (stereo not drawn) | AKT1 | enzyme activity, inhibitor, radiometric |  |  | 400
NC/C(=C\F)COc1cccc(Cn2c(=S)[nH]c(=O)c3[nH]cnc32)c1 | Myeloperoxidase (Mus musculus, UniProt P11247) | enzyme activity, inhibitor |  |  | 100
CCCCCCCCCCCCCC(=O)O | FABP4 | ligand displacement, fluorescence |  | pH 7.5 | 1340
COc1ccc(-c2oc3cc(Nc4ncc5cc(C(=O)N(C)C)n(C6CCCC6)c5n4)ccc3c(=O)c2F)cc1 | CDK9 with cyclin T1 | enzyme activity, inhibitor, radiometric |  |  | 27.6
C=CCn1c(=O)c2cnc(Nc3ccc(N4CCN(C)CC4)cc3)nc2n1-c1ccc2c(n1)[C@@](O)(CC)CC2 | CYP2C9 | enzyme activity, inhibitor |  |  | 50000
O=C(CCCCc1ccc(CO)cc1)C(F)(F)C(F)(F)F | Phospholipase A2 group V (PLA2G5, Homo sapiens, UniProt P39877) | enzyme activity, inhibitor |  |  | 228000
Cc1nc2c(F)cc(-c3ccnc(Nc4ccc5c(=O)cc(N6CCOCC6)oc5c4)n3)cc2n1C(C)C | CDK9 with cyclin T1 | enzyme activity, inhibitor, radiometric |  |  | 24
OC1(c2ccc(-c3ccnc4[nH]cc(F)c34)cc2)CNC1 | AKT1 | target engagement in cells, BRET |  |  | 22800
CC(=O)N1C(=O)NC(C)=C(C(=O)OCC(C)C)C1c1cccc([N+](=O)[O-])c1 (racemic) | Voltage-dependent T-type calcium channel subunit alpha-1H (CACNA1H, Homo sapiens, UniProt O95180) | ion current, inhibitor, patch clamp |  |  | 1700

Compound | target | test | system | setting | IC50 [nM]
CNS(=O)(=O)c1ccc(Nc2ncc(C(F)(F)F)c([C@H]3CC[C@@](C)(O)CC3)n2)c(C)c1 | CDK9 with cyclin T1 | enzyme activity, inhibitor, radiometric |  |  | > 10000
CN(C)C(=O)c1cc2cnc(Nc3cc(C(F)(F)F)c(-c4ccc5c(=O)cc(N6CCOCC6)oc5c4)cn3)nc2n1C1CCCC1 | CDK9 with cyclin T1 | enzyme activity, inhibitor, radiometric |  |  | > 10000
CC(C)(O)c1ccc(-c2nc3cc(NC(=O)c4cnc(OCc5ccccc5)nc4)ccc3c(=O)[nH]2)cc1 | TNKS | enzyme activity, inhibitor |  |  | 6360
COc1ccc(-c2coc3cc(O)ccc3c2=O)cc1O | CYP2C9 | enzyme activity, inhibitor | human, liver microsomes | 15 min | 13300
CN(C)C(=O)c1cc2cnc(Nc3cncc(-c4ccc5c(=O)cc(N6CCOCC6)oc5c4)c3)nc2n1C1CCCC1 | CDK9 with cyclin T1 | enzyme activity, inhibitor, radiometric |  |  | 0.57
CCc1ccc(Cn2nnc3c4ccc(F)cc4c(=O)[nH]c32)cc1 | TNKS | enzyme activity, inhibitor, fluorescence |  |  | 126
CCCCCCCCC(=O)O | FABP4 | ligand displacement, fluorescence |  | pH 7.5 | 30000
Cc1cc(O)c(-c2ccc([C@@H](C)CN(C)C)cc2)c2c1[nH]c(=O)c1sccc12 | Cyclin-dependent kinase 1, with cyclin A (CDK1, Homo sapiens, UniProt P06493) | enzyme activity, inhibitor |  |  | > 1000
C[C@@H]1CNC[C@H](C)[C@@]1(O)c1ccc(-c2ccnc3[nH]cc(F)c23)cc1 | AKT1 | enzyme activity, inhibitor, radiometric |  |  | 130
CN(C)C(=O)c1cc2cnc(Nc3cc(C(=O)O)cc(-c4ccc5c(=O)cc(N6CCOCC6)oc5c4)c3)nc2n1C1CCCC1 | CDK9 with cyclin T1 | enzyme activity, inhibitor, radiometric |  |  | 28
Fc1c[nH]c2nccc(-c3ccc(C4CCNCC4)cc3)c12 | AKT1 | enzyme activity, inhibitor, radiometric |  |  | 895
CCc1oc2cc(F)ccc2c1C(=O)c1cc(Br)c(O)c(Br)c1 | SLC22A13 (Homo sapiens, UniProt Q9Y226) | transporter uptake, inhibitor, radiometric |  | oocytes | 39600
COc1ccc(-c2cc(=O)c3ccc(Nc4ncc5cc(C(=O)N(C)C)n(C6CCCC6)c5n4)cc3o2)cc1 | CDK9 with cyclin T1 | enzyme activity, inhibitor, radiometric |  |  | 0.76
CCN(CC)CCNC(=O)c1ccc(NCN2C(=O)NC(c3ccccc3)(c3ccccc3)C2=O)cc1 | Mitogen-activated protein kinase 3 (MAPK3, Homo sapiens, UniProt P27361) | enzyme activity, inhibitor, ADP detection |  |  | > 250000
Cc1cc(-c2ccnc3[nH]cc(F)c23)cc(F)c1[C@@]1(O)[C@H](C)CN(C2CCS(=O)(=O)CC2)C[C@@H]1C | AKT1 | enzyme activity, inhibitor, radiometric |  |  | 346
Cc1cc(S(=O)(=O)NCCO[C@H]2CC[C@H](CN3CCC(c4ccn5c(N6CCC(=O)NC6=O)cnc5c4)CC3)CC2)ccc1Nc1ncc2cc(Cl)c(=O)n(C3CCCC3)c2n1 | CDK9 with cyclin T1 | enzyme activity, inhibitor, radiometric |  |  | > 10000
